In brackets after ≈: the same amount, converted by molar mass.
What was measured:
Type in all cases: functional
Bacillus subtilis = assay: Antimicrobial activity against Bacillus subtilis ATCC 11229 after 24 hrs by dilution susceptibility assay; details: ATCC 11229, 24 h
Summary of the method: (§1)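 Broth microdilution MIC per CLSI recommendations, ATCC strains, 96-well format, no agitation; inoculum 2 × 10⁵ bacterial cells per well; incubated 24 h at 37 °C; MIC as average of 3 independent experiments.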

Escherichia coli = assay: Antimicrobial activity against Escherichia coli […] after 24 hrs by dilution susceptibility assay; summary of the method: as §1
Staphylococcus aureus = assay: Antimicrobial activity against Staphylococcus aureus ATCC 6538 after 24 hrs by dilution susceptibility assay; details: ATCC 6538, 24 h; summary of the method: as §1

Row | SMILES | MIC (Bacillus subtilis) [µg/mL] | MIC (Escherichia coli) [µg/mL] | MIC (Staphylococcus aureus) [µg/mL]
1 | CCC(=O)/C=C(\O)c1ccccn1 | 211 (≈ 1190 µM) | 195 (≈ 1100 µM) | 23.6 (≈ 133 µM)
2 | CCC(=O)C(C)C(=O)c1ccccn1 (stereo unspecified) | 786 (≈ 4110 µM) | 391 (≈ 2040 µM) | 758 (≈ 3960 µM)
3 | CCC(=O)/C=C(\O)c1cccnc1 | 374 (≈ 2110 µM) | 379 (≈ 2140 µM) | 380 (≈ 2150 µM)
4 | CC(=O)/C=C(\O)c1cccnc1 | 397 (≈ 2430 µM) | 402 (≈ 2460 µM) | 392 (≈ 2400 µM)
5 | CCCC(=O)/C=C(\O)c1ccccn1 | 97.2 (≈ 509 µM) | 97.8 (≈ 512 µM) | 192 (≈ 1000 µM)
6 | CC(=O)/C=C(\O)c1ccccn1 | 190 (≈ 1160 µM) | 379 (≈ 2320 µM) | 46.9 (≈ 287 µM)
7 | CCCC(=O)/C=C(\O)c1cccnc1 | 200 (≈ 1050 µM) | 94.1 (≈ 492 µM) | 193 (≈ 1010 µM)

Results, then the molecule that gave them:

Row | MIC (Bacillus subtilis) [µg/mL] | MIC (Escherichia coli) [µg/mL] | MIC (Staphylococcus aureus) [µg/mL] | SMILES
8 | 95.4 (≈ 465 µM) | 95.4 (≈ 465 µM) | 95.5 (≈ 465 µM) | CCCCC(=O)/C=C(\O)c1cccnc1
9 | 24.5 (≈ 109 µM) | 24.1 (≈ 107 µM) | 47.4 (≈ 210 µM) | O=C(/C=C(\O)c1ccccn1)c1ccccc1
10 | 48.1 (≈ 235 µM) | 47.7 (≈ 232 µM) | 96.5 (≈ 470 µM) | CCCCC(=O)/C=C(\O)c1ccccn1
11 | 94.6 (≈ 420 µM) | 95.8 (≈ 425 µM) | 95.1 (≈ 422 µM) | O=C(/C=C(\O)c1cccnc1)c1ccccc1
12 | 12.5 (≈ 35.7 µM) | 6.99 (≈ 20 µM) | 3.19 (≈ 9.13 µM) | CC1(C)S[C@@H]2[C@H](NC(=O)[C@H](N)c3ccccc3)C(=O)N2[C@H]1C(=O)O [AMPICILLIN]
